MIC data for five molecules are collected here from ChEMBL document CHEMBL1275555, “Genetic heterogeneity in pbp genes among clinically isolated group B Streptococci with reduced penicillin susceptibility” (2008).

In brackets after ≈: the same amount, converted by molar mass.

Assay [1] deals with Streptococcus sp. 'group B'. Briefly: Antimicrobial activity against Group B streptococcus R8 harboring T77I, S353F and A514V in PBP 2X; V80A and G613R in PBP 2B; and L45P, N163K, N723S and G527V in PBP 1A by broth microdilution method. Type of assay: functional. An outline of the steps:
(§1)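 Broth microdilution MICs following CLSI guidelines, using a commercial panel system; GBS clinical isolates and reference strains grown in Todd-Hewitt broth at 37°C. Each strain tested five times to confirm reproducibility, with S. pneumoniae ATCC 49619 as quality-control strain. No β-lactamase activity by acidimetric method in any strain.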
(Broth dilution looks for growth in wells or tubes with falling amounts of substance.)

The subject of assay [2] is Streptococcus sp. 'group B'. Briefly: Antimicrobial activity against Group B streptococcus serotype Ia R7 harboring T77I, F395V and S353F in PBP 2X; V80A and G613R in PBP 2B; and L45P, N163K, N723S and Y470F in PBP 1A by broth microdilution method. The class given is functional. In outline: as §1
For assay [3], the system named is Streptococcus sp. 'group B'. Briefly: Antimicrobial activity against Group B streptococcus serotype VI R6 harboring F395L, V405A, R433H, H438Y, A374V and G648A mutations in PBP 2X and T567I mutation in PBP 2B by broth microdilution method. Type of assay: functional. An outline of the steps: as §1
For assay [4], the system named is Streptococcus sp. 'group B'. Briefly: Antimicrobial activity against Group B streptococcus serotype VI R5 harboring F395L, V405A, R433H, H438Y, and G648A mutations in PBP 2X and T567I mutation in PBP 2B by broth microdilution method. Type of assay: functional. In outline: as §1
Assay [5] concerns Streptococcus sp. 'group B'. Briefly: Antimicrobial activity against Group B streptococcus serotype VI R4 harboring Q557E mutation in PBP 2X and T567I, Y262N mutations in PBP 2B by broth microdilution method. The class given is functional. In outline:
as §1

The subject of assay [6] is Streptococcus sp. 'group B'. Briefly: Antimicrobial activity against Group B streptococcus serotype Ib R3 harboring Q557E, A400V mutations in PBP 2X and T567I, G539E mutations in PBP 2B by broth microdilution method. The class given is functional. An outline of the steps: as §1
For assay [7], the system named is Streptococcus sp. 'group B'. Briefly: Antimicrobial activity against Group B streptococcus serotype VI R2 harboring F395L, V405A, R433H, H438Y, and G648A mutations in PBP 2X and T567I mutation in PBP 2B by broth microdilution method. The class given is functional. In outline:
as §1

The subject of assay [8] is Streptococcus sp. 'group B'. Briefly: Antimicrobial activity against Group B streptococcus serotype VI R1 harboring F395L, V405A, R433H, H438Y, and G648A mutations in PBP 2X and T567I mutation in PBP 2B by broth microdilution method. The class given is functional. An outline of the steps:
as §1

In assay [9] the test system is Streptococcus sp. 'group B'. Briefly: Antimicrobial activity against Group B streptococcus serotype Ib C2 harboring E63K mutation in PBP 2A and L41S mutation in PBP 1B by broth microdilution method. Type of assay: functional. An outline of the steps:
as §1

In assay [10] the test system is Streptococcus sp. 'group B'. Briefly: Antimicrobial activity against Group B streptococcus serotype V C1 harboring E63K mutation in PBP 2A and L41S mutation in PBP 1B by broth microdilution method. Type of assay: functional. An outline of the steps: as §1
For assay [11], the system named is Streptococcus sp. 'group B'. Briefly: Antimicrobial activity against Group B streptococcus serotype VI N4 harboring E63K mutation in PBP 2A and L41S mutation in PBP 1B by broth microdilution method. The class given is functional. In outline: as §1
Assay [12] concerns Streptococcus sp. 'group B'. Briefly: Antimicrobial activity against Group B streptococcus serotype III N3 by broth microdilution method. Type of assay: functional. In outline:
(§2)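 Broth microdilution MICs read on a commercial dried panel system (type 3J), following CLSI guidelines. Isolates were grown in Todd-Hewitt broth at 37°C. Each strain was tested five times for reproducibility, with S. pneumoniae ATCC 49619 as the quality-control strain. β-lactamase activity was checked by the acidimetric method.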

Assay [13] concerns Streptococcus sp. 'group B'. Briefly: Antimicrobial activity against Group B streptococcus serotype Ib N2 harboring E63K mutation in PBP 2A and L41S mutation in PBP 1B by broth microdilution method. The class given is functional. An outline of the steps: as §1
For assay [14], the system named is Streptococcus sp. 'group B'. Briefly: Antimicrobial activity against Group B Streptococcus serotype Ia N1 harboring E63K mutation in PBP 2A and L41S mutation in PBP 1B by broth microdilution method. Type of assay: functional. In outline: as §1
In assay [15] the test system is Streptococcus sp. 'group B'. Briefly: Antimicrobial activity against Group B Streptococcus serotype III NEM 316 by broth microdilution method. The class given is functional. An outline of the steps: as §2
The test system of assay [16] is Streptococcus sp. 'group B'. Briefly: Antimicrobial activity against Group B Streptococcus serotype V harboring E63K mutation in PBP 2A and L41S mutation in PBP 1B by broth microdilution method.

In general, MIC refers to the lowest concentration found to suppress growth. Take `C[C@@H](O)[C@H]1C(=O)N2C(C(=O)O)=C(S[C@@H]3CN[C@H](C(=O)N(C)C)C3)[C@H](C)[C@H]12` [MEROPENEM]: the MIC came to 0.25 µg/mL (≈ 0.652 µM) in assay [1]; 0.25 µg/mL (≈ 0.652 µM) in assay [2]; 0.5 µg/mL (≈ 1.3 µM) in assay [3]; 0.25 µg/mL (≈ 0.652 µM) in assay [4]; 0.25 µg/mL (≈ 0.652 µM) in assay [5]; 0.25 µg/mL (≈ 0.652 µM) in [6]. The MIC in assay [7] was 0.5 µg/mL (≈ 1.3 µM); in assay [8] it was 0.25 µg/mL (≈ 0.652 µM); in assay [9] it was at most 0.12 µg/mL; in assay [10], at most 0.12 µg/mL; in assay [11] it was at most 0.12 µg/mL; in assay [12] it was at most 0.12 µg/mL. Also, the MIC in assay [13], in assay [14], in assay [15] and in assay [16] was at most 0.12 µg/mL in each case.

With `CO/N=C(\C(=O)N[C@@H]1C(=O)N2C(C(=O)O)=C(COC(C)=O)CS[C@H]12)c1csc(N)n1` [CEFOTAXIME], the MIC in assay [1] was found to be 1 µg/mL (≈ 2.2 µM); in assay [2] it was 1 µg/mL (≈ 2.2 µM); in [3] it was 0.5 µg/mL (≈ 1.1 µM); in [4] it was 0.5 µg/mL (≈ 1.1 µM); in [5], 0.5 µg/mL (≈ 1.1 µM); in [6], 0.5 µg/mL (≈ 1.1 µM). The MIC in [7] was 0.5 µg/mL (≈ 1.1 µM); in assay [8], 0.5 µg/mL (≈ 1.1 µM); in assay [9], 0.12 µg/mL (≈ 0.263 µM); in assay [10], at most 0.06 µg/mL; in assay [11] it was at most 0.06 µg/mL; in assay [12] it was 0.12 µg/mL (≈ 0.263 µM). Also, the MIC in [13] was 0.12 µg/mL (≈ 0.263 µM); in assay [14], 0.12 µg/mL (≈ 0.263 µM); in assay [15], at most 0.06 µg/mL; in assay [16], at most 0.06 µg/mL.

For the molecule `CC[C@H]1OC(=O)[C@H](C)[C@@H](O[C@H]2C[C@@](C)(OC)[C@@H](O)[C@H](C)O2)[C@H](C)[C@@H](O[C@@H]2O[C@H](C)C[C@H](N(C)C)[C@H]2O)[C@](C)(OC)C[C@@H](C)C(=O)[C@H](C)[C@@H](O)[C@]1(C)O` [CLARITHROMYCIN], the MIC in assay [1] was 1 µg/mL (≈ 1.34 µM); in assay [2], 2 µg/mL (≈ 2.67 µM); in assay [3] it was at most 0.12 µg/mL; in assay [4] it was at most 0.12 µg/mL; in assay [5], over 2 µg/mL; in [6] it was at most 0.12 µg/mL. In addition, the MIC in assay [7], in assay [8], in [9], in assay [10], in assay [11] and in [12] was at most 0.12 µg/mL each time. Besides, the MIC in assay [13], in [14], in assay [15] and in assay [16] was at most 0.12 µg/mL throughout.

`CCC[C@@H]1C[C@@H](C(=O)N[C@@H]([C@H]2O[C@H](SC)[C@H](O)[C@@H](O)[C@H]2O)[C@H](C)Cl)N(C)C1` [CLINDAMYCIN]: the MIC in [1] is at most 0.12 µg/mL; in assay [2], at most 0.12 µg/mL; in [3], at most 0.12 µg/mL; in assay [4], at most 0.12 µg/mL; in assay [5], over 1 µg/mL; in assay [6], at most 0.12 µg/mL. Moreover, the MIC in assay [7], in assay [8], in assay [9], in assay [10], in assay [11] and in assay [12] was at most 0.12 µg/mL in each case. Besides, the MIC in assay [13], in [14], in assay [15] and in [16] was at most 0.12 µg/mL throughout.

Take `CO/N=C(\C(=O)N[C@@H]1C(=O)N2C(C(=O)[O-])=C(C[n+]3ccn4ncccc43)CS[C@H]12)c1nsc(N)n1` [CEFOZOPRAN]: the MIC is 1 µg/mL (≈ 1.94 µM) in [1]; 2 µg/mL (≈ 3.88 µM) in [2]; 0.5 µg/mL (≈ 0.97 µM) in assay [3]; 0.5 µg/mL (≈ 0.97 µM) in assay [4]; 0.5 µg/mL (≈ 0.97 µM) in assay [5]; 1 µg/mL (≈ 1.94 µM) in [6]. Besides, the MIC in assay [7] is 1 µg/mL (≈ 1.94 µM); in assay [8], 0.5 µg/mL (≈ 0.97 µM); in [9] it was 0.12 µg/mL (≈ 0.233 µM); in assay [10] it was 0.12 µg/mL (≈ 0.233 µM); in [11] it was 0.12 µg/mL (≈ 0.233 µM); in assay [12] it was 0.12 µg/mL (≈ 0.233 µM). The MIC in assay [13], in [14], in assay [15] and in assay [16] was 0.12 µg/mL (≈ 0.233 µM) throughout.
